Bioassay records: PubChem, Sanford-Burnham Center for Chemical Genomics
ATG4B inhibitor: inhibitors of human ATG4B cysteine protease. Q9Y4P1. ATG4B cleavage of LC3-PLA2, NBD-HPC fluorescence, 1 h. inhibition, % at 8.33 µM. actives 0.51% (n = 340,000). AID 504462; in the data active means inhibition above about 40%
Target sequence (Q9Y4P1 whole entry, looked up): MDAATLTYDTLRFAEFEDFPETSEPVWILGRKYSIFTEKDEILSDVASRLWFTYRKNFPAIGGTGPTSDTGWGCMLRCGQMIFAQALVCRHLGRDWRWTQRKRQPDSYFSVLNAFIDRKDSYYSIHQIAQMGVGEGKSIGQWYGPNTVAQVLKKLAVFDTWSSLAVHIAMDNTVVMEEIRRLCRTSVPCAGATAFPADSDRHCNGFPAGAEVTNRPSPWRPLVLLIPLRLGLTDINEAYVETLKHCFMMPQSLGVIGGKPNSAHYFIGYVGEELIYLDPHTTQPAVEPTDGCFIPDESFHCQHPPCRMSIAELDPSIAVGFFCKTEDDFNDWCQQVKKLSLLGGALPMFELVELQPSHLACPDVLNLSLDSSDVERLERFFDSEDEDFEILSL
MT1-MMP act inh: MT1-MMP (human) activation inhibition | P50281 | HT1080 RFP-PRO-GFP cells, GFP/RFP ratio fluorescence, overnight; percent of plate control window, DMSO zero | GFP/RFP ratio change, % at 20 µM | actives 0.061% (n = 360,000);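 active means GFP/RFP ratio change of at least 30% with cell ATP level not reduced by more than half and red fluorescence within 50% of control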
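Assay system: HT1080 RFP-PRO-GFP cells | Dosing: 20 µM single dose, 1% DMSO | Incubation: Cells overnight before dosing, compound overnight, 37 °C, 5% CO2 | Evaluation: GFP/RFP fluorescence ratio | Control set: DMSO-only wells and HT1080 RFP-L50D-GFP cell wells as references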
SKN-1 inh: blocks SKN-1 activity in C. elegans; actives 0.49% (n = 360,000); inhibition, % at 21.8 µM; C. elegans VP596 Pgst-4::GFP/RFP ratio, acrylamide-induced, 24 h;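 active means interference check ratio from 0.5 to 1.5 plus GFP to RFP signal ratio inhibition reaching or exceeding a fixed threshold, cut at about 30% in these data, passing the limit was not always enough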
MPTP inh: blocks calcium-induced mitochondrial swelling | actives 1.4% (n = 360,000) | inhibition, % at 10 µM | isolated mouse mitochondria, Ca2+ swelling absorbance, 30 min;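 active means inhibition of 50% or more, scaled per plate between neutral and stimulator controls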;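 further: 0% = DMSO wells given calcium and 100% = 1 mM EGTA wells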
MPTP counter: Rhodamine 123 counter-screen of mitochondrial pore hits; inhibition, % at 10 µM; isolated mitochondria, membrane potential, Rhodamine 123 fluorescence; actives 78% (n = 5,000); shares compounds with MPTP inh; in the data active means inhibition above about 22%;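 further: 0% = DMSO vehicle and 100% = positive control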
MPTP swell DR: MPTP inhibition, dose response swelling confirmation; IC50, µM; AID 651561; shares compounds with MPTP inh; isolated mitochondria swelling, absorbance; actives 58% (n = 780); in the data active means IC50 below about 20 µM
MPTP counter DR: MPTP inhibitor counter-screen activity, dose response. isolated mitochondria counterscreen, fluorescence read-out. IC50, µM. AID 651564. actives 49% (n = 780). shares compounds with MPTP inh; in the data active means IC50 below about 80 µM
Active calls of the source: *; i = inactive; / = not tested or not shown; + = active, no number. Compounds with a hit are over-represented: about 2.3% of the library has one in this group of screens.

SMILES	ATG4B inhibitor	MT1-MMP act inh	SKN-1 inh	MPTP inh	MPTP counter	others
CN(C)CCCN(C(=O)c1cc2cc([N+](=O)[O-])ccc2s1)c1nc2cc3c(cc2s1)OCCO3	6	-4	0	83*	-30
CCCOc1ccc(C(=O)C(CN2CCCC2)c2ccccc2)cc1 (stereo unspecified)	3	-2	0	79*	-11
CC(=O)Nc1ccc2ccccc2c1	-18	-3	-3	-1	/
N#C/C(=C(/O)CSc1ccccn1)c1nc2ccccc2s1	-7	-5	3	2	/
COc1ccc(C2c3ccc(O)cc3Oc3ncn4nc(-c5ccncc5)nc4c32)cc1OC (stereo unspecified)	3	2	8	4	/
CC(=O)NC(NC(=S)Nc1cccc(Br)c1)C(Cl)(Cl)Cl (stereo unspecified)	4	2	1	95*	76*
COc1ccc(-c2nc(N3CCN(C)CC3)sc2-c2ccc(OC)cc2)cc1	-4	-11	-3	74*	-18	MPTP swell DR=i;MPTP counter DR=>80
Clc1cccc(Cl)c1CO/N=C/c1cccs1	-11	2	5	0	/
COc1ccccc1NC(=O)c1c(Nc2ccccc2F)sc(C(=O)Nc2cccc(Cl)c2)c1N	20	0	18	78*	46*
Cc1ccc(C(C)C)c(OCCNCc2ccccc2)c1	12	-4	10	56*	19	MPTP swell DR=4.6*;MPTP counter DR=15*
COCCOC(=O)c1cc(C(=O)c2cc(Cl)ccc2O)coc1=N	-2	-5	-2	-1	/
CCOc1ccc(N(C)S(=O)(=O)c2c[nH]c(C(=O)OC)c2)cc1	-7	1	14	-2	/
CN(C)C(CNC(=O)c1ccc(-c2ccccc2)cc1)c1ccccc1 (stereo unspecified)	15	-1	-5	0	/
COc1ccccc1NC(=O)Nc1ccc(-n2ccc(C(F)(F)F)n2)cc1	21	4	-13	28	/
CCOC(=O)NC(NC(=S)Nc1ccccc1OC)C(Cl)(Cl)Cl (stereo unspecified)	6	1	-10	1	/
COc1ccc(CNc2ccc([N+](=O)[O-])cc2C)cc1	30	0	-3	2	/
O=C(NNc1ccc([N+](=O)[O-])cc1)Nc1ccccc1	-2	0	18	2	/
CCN(CC)S(=O)(=O)c1ccc(O)c(C(=O)OCC(=O)Nc2ccc(OC(F)(F)F)cc2)c1	-1	-3	0	102*	84*
CCOc1ccc2nc(N3C(=O)/C(=C/c4ccccc4)NC3=S)sc2c1	7	-2	24	84*	15
Cc1ccc(O)c(CNc2ccc(S(=O)(=O)Nc3nccs3)cc2)c1	-2	7	0	0	/
O=C(Nc1ccc2nc3n(c(=O)c2c1)CCCCC3)C(=O)N1CCN(c2ccccc2F)CC1	4	4	6	-2	/
O=C(Nc1ccccc1Br)C1CCC(=O)N1Cc1ccccc1Cl (stereo unspecified)	-4	-3	-25	66*	78*
COC(=O)Cc1cc(=O)n2[nH]c(C)cc2n1	0	-6	14	+	2	MPTP swell DR=>100;MPTP counter DR=>80
CC(C)c1ccc(/C=N/NC(=O)c2cccc(Cl)c2)cc1	15	1	10	74*	65*
COc1ccc(NC(=O)NCc2ccc(Cl)cc2)cc1	1	3	-3	0	/
SMILES	ATG4B inhibitor	MT1-MMP act inh	SKN-1 inh	MPTP inh	MPTP counter	others
Cc1nnsc1C(=O)N/N=C/c1ccccc1	-12	-2	15	4	/
CC(=O)c1c(C)[nH]c(C(=O)Nc2nc(-c3ccccc3)c(C)s2)c1C	14	0	7	79*	55*
CC[N+]1(C)CC2CCC(C)(C1)C2(C)C (stereo unspecified)	-11	-5	8	0	/
COc1ccc(/C=C/C(=O)Nc2ccccc2C(=O)NCC(c2ccc(OC)cc2)N(C)C)cc1 (stereo unspecified)	-4	-1	-7	76*	-5	MPTP swell DR=12*;MPTP counter DR=>80
Fc1c(F)c(C(F)(F)F)c(F)c(F)c1N/N=C\c1cccs1	15	-1	8	87*	70*
O=C(Nc1ccc(NC(=O)c2cccc([N+](=O)[O-])c2)cc1)c1cccc([N+](=O)[O-])c1	-3	2	2	2	/
Cc1ccc(SC/C(O)=C(\C#N)c2nc3ccccc3s2)cc1	10	0	5	94*	91*
Cc1ccc(COn2c(-c3ccc(Cl)cc3)nc3ccc([N+](=O)[O-])cc32)cc1	4	-4	31	88*	84*
CCOc1ccc2nc(NC(=O)CSc3nc(-c4ccccc4)c(C#N)c(=O)[nH]3)sc2c1	30	-2	1	0	/
CCOc1ccc(S(=O)(=O)Nc2cc(SCC(=O)O)c(O)c3ccccc23)cc1	-21	-10	-9	0	/
COc1ccc2cc(CNCCOCCOCCNCc3ccc4cc(OC)ccc4c3)ccc2c1	4	3	5	97*	-10
Cc1cc(C)nc(/N=C(\N)Nc2cccc(OCc3ccccc3)c2)n1	4	-1	0	83*	64*
COC(=O)c1sc2nc(-c3ccccc3)nc(N3CCN(C)CC3)c2c1C	-10	15	17	76*	-10	MPTP swell DR=9.8*;MPTP counter DR=>80
CCc1ccc(OCC(=O)NC(NC(=S)Nc2ccccc2)C(Cl)(Cl)Cl)cc1 (stereo unspecified)	5	-5	6	80*	88*
O=C(Nc1ccccc1)Nc1nnc(/C=C/c2ccccc2Cl)s1	-8	1	5	86*	43*
COc1cc(CNCCSc2nnnn2C)cc(Br)c1OCc1ccccc1F	-4	2	-3	6	/
O=C(/C=C/c1cccs1)Nc1ccc([N+](=O)[O-])cc1	1	0	6	81*	74*
COc1ccccc1N1CCN(C(=O)c2ccc(CN3CCOCC3)cc2)CC1	-1	-1	3	0	/
CCN(CC)c1ccc(CNc2nc3ccccc3n2CCN2CCCCC2)cc1	27	-22	8	64*	96*
O=C(NNc1nc2ccccc2s1)c1ccc(F)cc1	2	3	9	2	/
O=C(Nc1ncc(Cc2cc(Cl)ccc2Cl)s1)c1ccc([N+](=O)[O-])cc1	0	-12	-10	51*	-4	MPTP swell DR=>100;MPTP counter DR=<2.5*
Cc1ccccc1-c1nn(-c2ccc(F)cc2F)cc1CNCCCN(C)C	6	3	-9	87*	-12
Cc1n[nH]c(C)c1Cc1ccc(C(=O)O)cc1	-2	6	-1	-1	/
CC(O)(c1ccncc1)c1nc(-c2cccc(C(F)(F)F)c2)cs1 (stereo unspecified)	/	-29	21	90*	96*
